# Assay results of several laboratories.
# Protocols differ between the studies behind these lines.
# Target: Angiopoietin-1 receptor (TEK, Homo sapiens, UniProt Q02763)
SMILES,observed,technique,concentration,remaining binding [%]
C[C@@H]1CCN(c2nccc(-c3cnn4ncccc34)n2)C1,binding,,1 µM,77
Cc1nc(N2CC[C@@H](O)C2)ncc1-c1cc(C(F)(F)F)cc2[nH]ncc12,cell-free assay,competition with immobilised ligand,1 µM,100
N#Cc1ccccc1CSc1nnc2c(n1)[nH]c1ccccc12,binding,competition with immobilised ligand,10 µM,100
F[C@@H]1CCN(c2nccc(-c3cnn4ncccc34)n2)C1,binding,,1 µM,100
CCN1CCN(Cc2ccc(C(=O)Nc3ccc(C)c(Oc4ccc5c(c4)CC(=O)N5)c3)cc2C(F)(F)F)CC1,binding,competition with immobilised ligand,1 µM,100
O=C(c1ccc(Nc2nccc(-c3cc4ccccc4s3)n2)cc1)N1CCC(N2CCCC2)CC1,binding,competition with immobilised ligand,1 µM,31
CNC(=O)[C@@H]1CC[C@@H](n2c(-c3ccc4cnccc4c3)nc3ccc(C(=O)NCc4cccc(C(N)=O)c4)cc32)C1,binding,competition with immobilised ligand,1 µM,100
CN(C)c1nccc(-c2cnn3ncccc23)n1,binding,,1 µM,100
CCCOc1ccc([C@@H]2[C@@H](C(=O)O)[C@H](c3ccc4c(c3)OCO4)CN2CC(=O)Nc2c(CC)cccc2CC)cc1,cell-free assay,competition with immobilised ligand,1 µM,86
N[C@H]1CCN(c2nccc(-c3cnn4ncccc34)n2)C1,binding,,1 µM,84
CCS(=O)(=O)c1cc2cc(C[C@@](O)(CC(C)(C)c3ccc(F)cc3C(N)=O)C(F)(F)F)[nH]c2cn1,cell-free assay,competition with immobilised ligand,1 µM,94
O=C(NCC1CCOCC1)c1n[nH]cc1NC(=O)c1c(F)cccc1F,binding,competition with immobilised ligand,1 µM,100
O=C(NCCCN1CCOCC1)c1ccc(Nc2ncc(Cl)c(-c3ccc(Cl)s3)n2)cc1,binding,competition with immobilised ligand,1 µM,47
O=C(NCc1ncc(C(F)(F)F)cc1Cl)c1ccc2c(c1)C1(CCS(=O)(=O)CC1)[C@H](C1CC1)N2S(=O)(=O)c1ccc(F)cc1,cell-free assay,competition with immobilised ligand,1 µM,100
COc1ccnn2ncc(-c3ccnc(N(C)C)n3)c12,binding,,1 µM,100
O=C(c1ccc(Nc2ncc(Cl)c(-c3cc4ccccc4s3)n2)cc1)N1CCC(N2CCCC2)CC1,binding,competition with immobilised ligand,1 µM,19
CS(=O)(=O)N1CCCC(NC(=O)[C@H](CCC2CCCCC2)NC(=O)c2ccc(CNc3ncnc4c3nnn4-c3ccccc3)cc2)C1 (stereo partly shown),cell-free assay,competition with immobilised ligand,0.1 µM,73
C[C@@H]1CN(c2ccc3ncc(-c4ccc5[nH]nc(C6CC6)c5c4)n3n2)C[C@H](C)O1,binding,competition with immobilised ligand,50 nM,99
O=C(NCCCC1CCCCC1)c1ccc(CNC(=O)c2cnn(-c3ccccc3)c2C(F)(F)F)cc1,cell-free assay,competition with immobilised ligand,0.1 µM,100
FC(F)(F)Oc1cccc(-c2cnc3ccc(-c4ccncc4)nn23)c1,cell-free assay,competition with immobilised ligand,5 µM,76
COc1cnc(Nc2cccc(S(N)(=O)=O)c2)nc1N1CCN(c2ccccc2)C(=O)C1,binding,competition with immobilised ligand,1 µM,100
C[C@H](NC(=O)c1cnc2n1[C@](C)(Cc1ccc(C#N)cc1)C(=O)N2c1cc(Cl)c(F)c(Cl)c1)C(=O)NC1(c2ccccn2)CC1,cell-free assay,competition with immobilised ligand,1 µM,91
CC1CCCN1c1nccc(-c2cnn3ncccc23)n1 (stereo not shown),binding,,1 µM,98
CC(=O)C1=C(C)N(c2cccc(C(F)(F)F)c2)C(=O)N[C@@H]1c1ccc(C#N)nc1,cell-free assay,competition with immobilised ligand,1 µM,100
Nc1ncc2c(n1)-c1c([nH]c3ccc(C#CC4CC4)cc13)CCCC2,binding,competition with immobilised ligand,1 µM,100
